Runt-SMMHC FRET: inhibitors of RUNX1 Runt–CBFb-SMMHC binding, primary screen, biochemical, FRET, Cerulean-Runt, Venus-CBFb-SMMHC, uHTS; Runt-related transcription factor 1 (Homo sapiens) + Core-binding factor subunit beta …; Cerulean-Runt/Venus-CBFb-SMMHC FRET ratio 530/480, 1 h; inhibition, % at 20 µM; 220,000 compounds, 0.74% hits; AID 1434, 2008;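 active = mean inhibition across duplicate retests at 20 µM reaching about 50%, limit read from the data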;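 also: 0% = DMSO wells and 100% = wells with excess untagged CBFb-SMMHC; inhibitors lower the FRET ratio by blocking Runt binding to CBFb-SMMHC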
Runt-CBFb FRET: inhibitors of RUNX1 Runt–CBFb binding, primary screen, biochemical, FRET, Cerulean-Runt, Venus-CBFb, uHTS; Runt-related transcription factor 1 (Homo sapiens) + Core-binding factor subunit beta …; Cerulean-Runt/Venus-CBFb FRET ratio 530/480, 1 h; inhibition, % at 20 µM; 220,000 compounds, 0.46% hits; AID 1496, 2009;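 active = inhibition over about 50% at 20 µM in the single-dose screen, limit read from the data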;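 also: 0% = DMSO wells and 100% = excess unlabeled CBFb competitor control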
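Assay system: Cerulean-tagged RUNX1 Runt domain (FRET donor) fusion protein / Amount: 100 nM each of Venus-CBFb and Cerulean-Runt domain / Medium: Tris buffer pH 7.5 with salts and BSA / Also added: Venus-CBFb 100 nM / Schedule: 1 h complex formation plus 1 h compound treatment, room temperature / Signal: FRET fluorescence / Read-out: loss of energy transfer signal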
Hck-Nef inh: inhibitors of Nef-activated human Hck kinase, primary screen, biochemical, Z-Lyte FRET, 384-well, Hck-YEEI; Tyrosine-protein kinase HCK (Homo sapiens), P08631; Recombinant Hck-YEEI plus Nef, Z-Lyte FRET kinase assay; inhibition, % at 20 µM; 220,000 compounds, 0.68% hits;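 active = Hck-Nef kinase inhibition above about 50%, limit read from the data; inactive = inhibition below that limit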;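 also: 0% = DMSO with Hck plus Nef and 100% = Hck alone without Nef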
Target sequence (P08631 whole entry, looked up): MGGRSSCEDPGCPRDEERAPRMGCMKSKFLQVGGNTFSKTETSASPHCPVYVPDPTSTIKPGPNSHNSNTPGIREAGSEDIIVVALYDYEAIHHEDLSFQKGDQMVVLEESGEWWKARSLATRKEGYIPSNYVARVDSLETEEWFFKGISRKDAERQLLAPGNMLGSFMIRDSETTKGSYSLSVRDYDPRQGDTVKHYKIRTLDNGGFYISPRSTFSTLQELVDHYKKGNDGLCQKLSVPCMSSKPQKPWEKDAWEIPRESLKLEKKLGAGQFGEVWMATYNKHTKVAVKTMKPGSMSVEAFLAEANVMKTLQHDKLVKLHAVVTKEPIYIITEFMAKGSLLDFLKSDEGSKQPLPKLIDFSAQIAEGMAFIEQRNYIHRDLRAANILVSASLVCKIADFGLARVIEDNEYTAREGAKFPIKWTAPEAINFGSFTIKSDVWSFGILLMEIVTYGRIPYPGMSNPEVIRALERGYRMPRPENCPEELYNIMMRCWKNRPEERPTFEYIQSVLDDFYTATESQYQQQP
RanGTP-Impb inh: inhibitors of RanGTP-importin-beta interaction, primary screen, biochemical, FRET, CFP-Ran, YFP-importin-beta, homogeneous. inhibition, % (no concentration beside the values). 300,000 compounds, 1.1% hits. cell-free CFP-Ran/YFP-importin-beta FRET ratio. AID 2216, 2009. Ran GTPase (GTP-bound) - importin-beta complex;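 active = more than half of the replicate wells show a fall in the fluorescence ratio signal beyond about 16%, limit read from the data, passing the limit was not always enough; inconclusive = exactly half of the replicate wells pass the set limit; inactive = fewer than half of replicates pass the limit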;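 also: 0% = DMSO wells and 100% = Ran loaded with GDP instead of GTP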
Starred values were filed as active, the others as inactive; ? = inconclusive; · = no result given. Rows were chosen to be rich in hits. Some 1.8% of all compounds tested hit in one or more screens of this group.

SMILES | Runt-SMMHC FRET | Runt-CBFb FRET | Hck-Nef inh | RanGTP-Impb inh
COCCn1c(=N)c(S(=O)(=O)c2ccc(F)cc2)cc2c(=O)n3cccc(C)c3nc21 | · | · | · | -3
CCCCn1c(=O)c2ccccc2c2ccccc2c1=O | -1 | -1 | -1 | ·
CC(=O)Nc1ccccc1OCC(=O)NCCC1=CCCCC1 | 0 | -1 | 15 | 5
N#CC(C#N)=C1C=CC=CN1/C(=C\c1ccccc1)C(=O)c1cccs1 | 40 | 24 | 1 | 28*
Cc1ccc2[nH]c3c(c2c1)SC(C)(C)CC3=O | 29 | 18 | 20 | 21*
CC(=O)Nc1ccc2c3c(cccc13)C(=O)N(c1ccccc1)C2=O | 87* | 21 | 8 | 73*
C=CCOc1ccc(C2C(C(=O)c3cccs3)=C(O)C(=O)N2c2nnc(C)s2)cc1 (stereo unspecified) | · | · | 0 | -12
c1ccc(-c2nc(N3CCCC3)nc3ccccc23)cc1 | 19 | 7 | -1 | 34*
O=C/C(=C\Nc1ccc(S(=O)(=O)CCO)cc1)c1nc2cc(Cl)ccc2o1 | -6 | -4 | -7 | 22*
Nc1cccc2c1C(=O)N(C(=O)c1ccc(S(=O)(=O)N3CCCCCC3)cc1)C2=O | 58* | 12 | 1 | 11
CCOC(=O)c1ccc(Nc2ccc([N+](=O)[O-])cn2)cc1 | -35 | -41 | 3 | 19*
O=C(COC(=O)c1cccc(S(=O)(=O)N2CCc3ccccc32)c1)Nc1ccc(Cl)cn1 | -4 | 1 | 3 | 2
O=C(Nc1ccccn1)c1cc2ccccc2cc1O | · | · | · | -11
Cc1ccc(NS(=O)(=O)c2ccc(Br)s2)nc1 | -1 | 6 | -6 | 1
Cc1cc(C)c2c(=O)n(CC(=O)N3CCC(N4CCCCC4)CC3)sc2n1 | 64* | -10 | 1 | -2
Nc1c(S(=O)(=O)c2cccs2)c2nc3ccccc3nc2n1CC1CCCO1 (stereo unspecified) | 18 | 7 | 12 | ·
CCOc1ccc2ccccc2c1C1NC(=O)N(C)C(C)=C1C(=O)OCCOC (stereo unspecified) | · | · | · | 96*
Cn1c(=N)c(S(=O)(=O)c2ccccc2)cc2c(=O)n3ccccc3nc21 | 62* | 47 | 17 | ·
CSc1nsc(N/N=C/c2ccc3c(c2)OCO3)c1C#N | 16 | 14 | -5 | 20*
O=c1[nH]c(S)c(/C=C2\C=Nc3ccccc32)s1 | -29 | 31 | -54 | ?
COc1ccccc1C(=O)Nc1ccnn1C1CCN(Cc2ccn[nH]2)CC1 | · | · | · | 2
COCCCn1c(C(=O)N2CC(C)OC(C)C2)cc2c(=O)n3ccccc3nc21 (stereo unspecified) | · | · | · | 4
Cc1c(O)ccc2c(CC(=O)N[C@@H](Cc3ccc(O)cc3)C(=O)O)cc(=O)oc12 | · | · | · | 52*
Cc1ccc(C23CC4CC(CC(CC(=O)N5CCOCC5)(C4)C2)C3)cc1 | -15 | -4 | -1 | 25*
c1cnc2nc(-c3ccc4c(c3)OCO4)cn2c1 | 1 | -1 | 9 | 4
SMILES | Runt-SMMHC FRET | Runt-CBFb FRET | Hck-Nef inh | RanGTP-Impb inh
O=C(O)CSc1c2c(nc3cc(C(=O)Nc4ccc(F)c(Cl)c4)ccc13)CCCC2 | · | · | · | 2
Cc1cccc(C(=O)N2CCN=C2SCc2ccc([N+](=O)[O-])cc2)c1 | 0 | -1 | 16 | -1
Cc1cc2oc(=O)cc(CN3CCN(S(=O)(=O)c4cccs4)CC3)c2cc1C | 4 | -2 | 3 | 1
Cc1ccn2c(=O)nc(SCC(=O)NC3CCCC3)nc2c1 | · | · | · | 18*
N#CC1=C(N)SC(N)=C(C#N)C1c1ccnc2ccccc12 | 20 | 20 | 1 | 23*
CC1CCCCC1NC(=O)CN1C(=O)c2cccc(N)c2C1=O (stereo unspecified) | 86* | 21 | 7 | -4
COc1ccc(OC)c(CCNC(=O)CCn2nc(C)c3c(C)n(-c4ccccc4)nc3c2=O)c1 | · | · | · | 1
CCOc1cc(C2C(C(=O)OC)=CN(Cc3ccc(Cl)cc3)C=C2C(=O)OC)ccc1O | · | · | · | 6
CC(=O)c1c(N2CCN(c3ccccc3)CC2)nc(=S)n(-c2ccccc2)c1C | -38 | -1 | 0 | 2
CC1(C(=O)OCC(=O)Nc2cccc(S(=O)(=O)NC3=NCCCCC3)c2)CC1(Cl)Cl (stereo unspecified) | -2 | -1 | -19 | 1
COc1cc(C2SCC(=O)N2Cc2ccccc2)ccc1O (stereo unspecified) | · | · | · | 17*
CCOC(=O)c1c(C)oc2c1c(CN1CCN(C(=O)OCC)CC1)c(O)c1ccccc12 | -14 | -2 | 2 | 3
O=C1C(=O)N(CCN2CCOCC2)C(c2cccnc2)/C1=C(/O)c1ccccc1 (stereo unspecified) | · | · | 17 | 4
CCOC(=O)C1(Cc2ccccc2C(F)(F)F)CCN(C2CCN(C(C)=O)CC2)CC1 | 1 | -4 | -1 | -2
C=CCNC(=O)c1cc2c(=O)n3cc(C)ccc3nc2nc1NCC1CCCO1 (stereo unspecified) | 60* | 19 | 179* | 179*
COC(=O)c1sccc1NC(=O)c1ccc(Cl)s1 | -2 | 0 | 8 | -4
N=c1c(C(=O)NCCN2CCOCC2)cc2c(=O)n3ccccc3nc2n1Cc1ccc(F)cc1 | · | · | · | 127*
Cc1cc(C(=O)COc2cccc3cccnc23)c(C)n1C | -2 | 4 | 1 | 90*
Cc1ccc2nc(=O)c(NNc3ccccc3)cnc2c1 | 1 | -3 | 94* | ·
CCCCN(C)CCCNC(=O)C1(O)c2ccccc2NC(=O)N1c1ccc(Cl)cc1 (stereo unspecified) | · | · | · | -1
N=c1sc2ccccc2n1-c1ccccc1 | 14 | 3 | 1 | 35*
CC(C)(C)C1=CC(=O)C(=O)C(C(C)(C)C)=C1 | 70 | 48 | 56* | 3
N#CC1=C(N)Oc2cc(O)c(Cl)cc2C1c1cccnc1 (stereo unspecified) | · | · | · | 52*
CCN1CCN(c2ccc(S(=O)(=O)N3CCOCC3)cc2NC(=O)CCC(C)C)CC1 | · | · | · | 0
N#C/C(=C\c1c[nH]c2ccccc12)C(N)=O | -1 | 3 | 44 | 7
O=C(O)C(Nc1nc(C(F)(F)F)nc2ccccc12)c1ccccc1 (stereo unspecified) | · | · | · | 0
Cc1ccc(NC(=O)Nc2ccno2)cc1 | 1 | -1 | 10 | -1
CCOC(=O)C1CCCc2c1[nH]c1c(C(N)=O)cccc21 (stereo unspecified) | 4 | 1 | -1 | 25*
Oc1ccc(/C=N/Nc2nccnc2Cl)cc1 | -4 | 0 | -2 | 2

Assay outcomes from PubChem BioAssay.
